# Results collected from several papers.
# FLT3 D835Y: Receptor-type tyrosine-protein kinase FLT3 (FLT3, Homo sapiens, UniProt P36888, D835Y)
# FLT3: Receptor-type tyrosine-protein kinase FLT3 (FLT3, Homo sapiens, UniProt P36888)
# FLT3 N841I: Receptor-type tyrosine-protein kinase FLT3 (FLT3, Homo sapiens, UniProt P36888, N841I)
# FLT3 D835V: Receptor-type tyrosine-protein kinase FLT3 (FLT3, Homo sapiens, UniProt P36888, D835V)
SMILES,target,effect on,action,technique,tested at,quantity,value
CN(C)c1ncc(F)c(-c2cnn3ncccc23)n1,FLT3 D835Y,binding,,,1 µM,remaining binding,100%
Nc1ncnc2occ(-c3ccc(NC(=O)Nc4cc(C(F)(F)F)ccc4F)cc3)c12,"Receptor-type tyrosine-protein kinase FLT3 (FLT3, Homo sapiens, UniProt P36888, R834Q)",cell-free assay,inhibitor,,20 µM,remaining signal,0%
Cc1cnc(Nc2ccc(C(=O)N3CCC(N4CCCC4)CC3)cc2)nc1-c1cc2ccccc2s1,FLT3,binding,,competition with immobilised ligand,1 µM,remaining binding,1.6%
F[C@@H]1CCN(c2nccc(-c3cnn4ncccc34)n2)C1,FLT3 N841I,binding,,,1 µM,remaining binding,100%
Cc1c(NC(=O)c2cc(C(N)=O)nc3cc(F)ccc23)c(C(F)(F)F)nn1Cc1ccc(C#N)cc1,FLT3,cell-free assay,,competition with immobilised ligand,1 µM,remaining binding,99%
O=C(c1ccc(Nc2ncc(Cl)c(-c3cc4ccccc4s3)n2)cc1)N1CCC(N2CCCC2)CC1,"Receptor-type tyrosine-protein kinase FLT3 (FLT3, Homo sapiens, UniProt P36888, D835V/ITD)",binding,,competition with immobilised ligand,1 µM,remaining binding,7.6%
O=c1nc(-c2ccccn2)sc2ccccc12,FLT3 N841I,binding,,competition with immobilised ligand,1 µM,remaining binding,74%
O=C(NCCCN1CCOCC1)c1ccc(Nc2nccc(-c3cc4ccccc4s3)n2)cc1,FLT3,binding,,competition with immobilised ligand,1 µM,remaining binding,61%
CCOCCn1cc(C(=O)Nc2ccc(-n3nc(-c4cccnc4)cc3C(F)(F)F)cn2)ccc1=O,"Receptor-type tyrosine-protein kinase FLT3 (FLT3, Homo sapiens, UniProt P36888, D835H)",cell-free assay,,competition with immobilised ligand,1 µM,remaining binding,87%
CN(CCCC(F)(F)F)c1nccc(-c2cnn3ncccc23)n1,FLT3,binding,,,1 µM,remaining binding,63%
O=C(NCCCN1CCOCC1)c1ccc(Nc2ncc(Cl)c(-c3ccc(Cl)s3)n2)cc1,FLT3 D835V,binding,,competition with immobilised ligand,1 µM,remaining binding,1.3%
Cc1ccc(C(=O)Nc2ccc(CN3CCN(C)CC3)c(C(F)(F)F)c2)cc1C#Cc1cnc2cccnn12,"Receptor-type tyrosine-protein kinase FLT3 (FLT3, Homo sapiens, UniProt P36888, K663Q)",enzyme activity,inhibitor,,23.5 nM,remaining activity,6.3%
CC(C)CC(=O)N1CCc2nc(-c3ccc(Br)cc3)nc(N(C)Cc3ccccc3)c2C1,FLT3 D835Y,cell-free assay,,competition with immobilised ligand,0.1 µM,remaining binding,100%
C[C@@H]1CCN(c2nccc(-c3cnn4ncccc34)n2)C1,FLT3 D835V,binding,,,1 µM,remaining binding,51%
N#CC1(c2ccccn2)CCN(Cc2cc(C(=O)N3CCCC3)c(=O)n3ccccc23)CC1,FLT3 D835Y,cell-free assay,,competition with immobilised ligand,1 µM,remaining binding,71%
Cc1cnn2ncc(-c3ccnc(N(C)C)n3)c2c1,FLT3 D835Y,binding,,,1 µM,remaining binding,81%
